Data published in ChEMBL document CHEMBL1125824, “New pepstatin analogues: synthesis and pepsin inhibition” (J Med Chem, 1991).

Tests used:
Pepsin A [1] = molecular target: T1, Pepsin A (Sus scrofa, UniProt P00791); assay: Compound was measured for the apparent inhibition constant at pepsin
Outline: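 Apparent Ki from the pepsin–hemoglobin assay: pH 2.0 KCl–HCl buffer, 30 min total at 37 °C, perchloric acid quench, A280 of supernatant minus blank. IC50 came from % inhibition vs log [inhibitor], four replicates at ≥5 concentrations. Ki(app) was calculated as IC50 − 0.5[E]0, where [E]0 is the enzyme concentration.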

Pepsin A [2] = molecular target: T1, Pepsin A; assay: Compound was measured for the inhibition of pepsin hydrolysis of hemoglobin.
Outline: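 Porcine pepsin acting on hemoglobin substrate (0.5% solution) with inhibitor in 0.02 M KCl–HCl, pH 2.0. Substrate and inhibitor were preincubated 3 min at 37 °C, then enzyme was added for 27 min at 37 °C. The reaction was quenched with 1.5 M perchloric acid, protein was spun out, and A280 was read minus a no-enzyme blank. Four replicates at ≥5 concentrations; IC50 from % inhibition vs log concentration.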

T1 sequence (P00791 whole entry): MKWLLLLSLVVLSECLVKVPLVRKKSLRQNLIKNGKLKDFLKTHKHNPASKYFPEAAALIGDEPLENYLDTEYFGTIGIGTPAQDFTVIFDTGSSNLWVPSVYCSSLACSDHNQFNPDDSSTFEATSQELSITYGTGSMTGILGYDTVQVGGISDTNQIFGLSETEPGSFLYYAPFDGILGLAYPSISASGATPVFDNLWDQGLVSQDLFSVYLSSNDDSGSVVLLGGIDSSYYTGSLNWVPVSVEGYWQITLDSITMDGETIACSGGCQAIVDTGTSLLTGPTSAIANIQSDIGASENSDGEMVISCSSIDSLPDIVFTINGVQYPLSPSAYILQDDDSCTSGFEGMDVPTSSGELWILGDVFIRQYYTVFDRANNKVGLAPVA

Which results are given for `CC(C)CC(NC(=O)[C@@H](NC(=O)[C@H](NC(=O)OCc1ccccc1)C(C)C)C(C)C)C(O)CC(=O)O` (stereo partly specified)?
Ki (Pepsin A [1]): 39.4 µM; IC50 (Pepsin A [2]): 39.4 µM

Which Ki (Pepsin A [1]) does the source give for `CCCCC(NC(=O)[C@@H](NC(=O)[C@H](NC(=O)OCc1ccccc1)C(C)C)C(C)C)C(O)CC(=O)O` (stereo partly specified) here?
The Ki was 17.7 µM.

What about the IC50 (Pepsin A [2]) of the same compound?
The IC50 was 17.7 µM.

Which results are given for `CC(C)[C@H](NC(=O)OCc1ccccc1)C(=O)N[C@H](C(=O)NC(c1ccccc1)C(O)CC(=O)O)C(C)C` (stereo partly specified)?
Ki (Pepsin A [1]): 0.41 µM; IC50 (Pepsin A [2]): 0.42 µM

For `CC(C)[C@H](NC(=O)OCc1ccccc1)C(=O)N[C@H](C(=O)NC(c1ccc(O)cc1)C(O)CC(=O)O)C(C)C` (stereo partly specified), which Ki (Pepsin A [1]) is on record?
The Ki was 1130 µM.

What about the IC50 (Pepsin A [2]) of the same compound?
Its IC50 is 1130 µM.

Which results are given for `CC(C)[C@H](NC(=O)[C@H](NC(=O)OCc1ccccc1)C(C)C)C(=O)NC(c1ccccc1)C(O)CC(=O)O` (stereo partly specified)?
Ki (Pepsin A [1]): 346 µM; IC50 (Pepsin A [2]): 346 µM

What does the source list for `CC(C)[C@H](NC(=O)[C@H](NC(=O)OCc1ccccc1)C(C)C)C(=O)NC(c1ccc(O)cc1)C(O)CC(=O)O` (stereo partly specified)?
Ki (Pepsin A [1]): 1540 µM; IC50 (Pepsin A [2]): 1540 µM

For `CC(C)CC(=O)N[C@H](C(=O)N[C@H](C(=O)N[C@@H](CC(C)C)[C@@H](O)CC(=O)N[C@@H](C)C(=O)N[C@@H](CC(C)C)[C@@H](O)CC(=O)O)C(C)C)C(C)C` [PEPSTATIN], which IC50 (Pepsin A [2]) is on record?
Its IC50 is 0.007 µM.

How did the Ki (Pepsin A [1]) turn out when `CC(C)CC(NC(=O)[C@@H](NC(=O)[C@@H](NC(=O)OCc1ccccc1)C(C)C)C(C)C)C(O)CC(=O)O` (stereo partly specified) was run?
The Ki was 0.19 µM.

What about the IC50 (Pepsin A [2]) of the same compound?
The IC50 was 0.2 µM.

`CCCCC(NC(=O)[C@@H](NC(=O)[C@@H](NC(=O)OCc1ccccc1)C(C)C)C(C)C)C(O)CC(=O)O` (stereo partly specified) was tested. Which IC50 (Pepsin A [2]) did it give?
The IC50 was 0.01 µM.
